Screening data deposited in PubChem BioAssay by The Scripps Research Institute Molecular Screening Center.
DAGLB inh: DAGLB lipase inhibitors, primary screen, biochemical, fluorescence, HTS; Diacylglycerol lipase-beta (Homo sapiens), Q8NCG7; HEK293T DAGLB membrane lysate, EnzChek fluorogenic substrate; inhibition, % at 5.17 µM; 340,000 compounds, 0.059% hits; AID 504411, 2011; in the data active = inhibition above about 34%
Target sequence (Q8NCG7 whole entry, looked up): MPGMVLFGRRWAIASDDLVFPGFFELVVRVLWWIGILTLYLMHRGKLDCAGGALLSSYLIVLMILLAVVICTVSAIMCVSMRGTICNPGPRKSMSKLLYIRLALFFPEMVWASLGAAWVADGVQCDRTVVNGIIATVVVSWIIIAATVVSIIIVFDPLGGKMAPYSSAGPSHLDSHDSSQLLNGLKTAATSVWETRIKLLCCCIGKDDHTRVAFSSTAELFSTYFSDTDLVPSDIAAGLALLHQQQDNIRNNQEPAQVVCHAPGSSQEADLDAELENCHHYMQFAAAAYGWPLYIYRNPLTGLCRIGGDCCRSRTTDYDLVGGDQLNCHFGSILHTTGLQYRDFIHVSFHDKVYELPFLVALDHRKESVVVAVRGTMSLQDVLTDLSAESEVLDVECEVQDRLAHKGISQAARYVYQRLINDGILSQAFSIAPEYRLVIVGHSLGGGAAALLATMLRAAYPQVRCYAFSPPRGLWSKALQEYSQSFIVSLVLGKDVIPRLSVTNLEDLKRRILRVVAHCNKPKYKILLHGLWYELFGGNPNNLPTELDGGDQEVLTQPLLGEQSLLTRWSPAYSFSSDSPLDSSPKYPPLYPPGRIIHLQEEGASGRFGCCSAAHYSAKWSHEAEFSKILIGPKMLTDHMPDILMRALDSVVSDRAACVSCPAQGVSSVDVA
PLC-beta3 inh: human PLC-beta3 inhibitors, primary screen, biochemical, fluorescence | 370,000 compounds, 0.18% hits | Purified PLC-beta3, fluorogenic substrate | 1-phosphatidylinositol 4,5-bisphosphate phosphodiesterase beta-3 (Homo sapiens), Q01970 | AID 720704, 2013 | inhibition, % at 12.2 µM; in the data active = inhibition above about 11%
PLC-gamma1 inh: PLC-gamma1 enzyme inhibitors, primary screen, biochemical, fluorescence, purified enzyme | inhibition, % at 12.2 µM | fluorogenic substrate | 1-phosphatidylinositol 4,5-bisphosphate phosphodiesterase gamma-1 (Homo sapiens), P19174 | 370,000 compounds, 0.84% hits; in the data active = inhibition above about 9.5%
HGIII-sPLA2 inh: human group III sPLA2 inhibitors, primary screen, biochemical, QFRET, BODIPY PC-A2 liposome substrate | Group 3 secretory phospholipase A2 (Homo sapiens), Q9NZ20 | QFRET BODIPY PC-A2 liposome hydrolysis, fluorescence | inhibition, % at 12.2 µM | 370,000 compounds, 0.56% hits;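 active = inhibition above mean plus 3 SD of compounds lying within the high and low control bounds, cut at about 19% in these data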
Tb MetRS inh: T. brucei MetRS inhibitors, primary screen, biochemical, luminescence | methionyl-tRNA synthetase (Trypanosoma brucei brucei) | purified T. brucei MetRS, ATP depletion, Kinase-Glo luminescence | inhibition, % at 11.9 µM | 360,000 compounds, 0.4% hits;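 active = inhibition above a per-plate cutoff of the control wells' mean inhibition plus 3 SD, cut at about 5.5% in these data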
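Dosing: 11.9 µM single point; system: parasite MetRS enzyme; technique: luminescence of leftover ATP; times: 15 min enzyme-compound preincubation, 2 h reaction, 10 min detection, 25 °C; replicates: each compound tested once; read-out basis: percent inhibition relative to median high and low control wells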
sPLA2 confirm: human group III sPLA2 inhibitors, confirmation, biochemical, QFRET, triplicate | shares compounds with HGIII-sPLA2 inh | 2,000 compounds, 34% hits | inhibition, % at 12.2 µM | AID 743280, 2014 | recombinant hGIII-sPLA2, BODIPY PC-A2 QFRET fluorescence;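 active = mean inhibition across triplicates above the hit cutoff set in the earlier primary screen, cut at about 19% in these data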
535nm interf: 535nm fluorescence optical interference, confirmation, artefact control for HGIII-sPLA2 inhibitor project, biochemical, QFRET | shares compounds with HGIII-sPLA2 inh | BODIPY FL product fluorescence interference | inhibition, % at 12.2 µM | 2,000 compounds, 8.5% hits;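 active = average inhibition above the solvent-only control mean plus 3 SD, cut at about 6% in these data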
535nm interf DR: 535nm fluorescence optical interference, dose response, artefact control for HGIII-sPLA2 inhibitor project, biochemical, QFRET. shares compounds with HGIII-sPLA2 inh. BODIPY FL product fluorescence interference, cell-free. IC50, µM. 240 tested, under 10 active. AID 743455, 2014;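 active = IC50 at or below 10 µM; inactive = IC50 above 10 µM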
Of the large screens only hits and unclear results are named; the others gave an inactive call (follow-up assays come after a bar, where shown). The list is not random: actives were taken first. Their share in the collection is about 1.9%.

C=CC[C@@H](CC(=O)N[C@H](CO)Cc1ccccc1)C(=O)N[C@H](COC(=O)[C@@H](CC=C)CC(=O)OC(C)(C)C)Cc1c[nH]c2ccccc12	none
O=C(C/C=N\OCc1ccc(Cl)cc1Cl)Nc1ccccc1	none
COc1cc(C2Nc3cc(C)c(C)cc3NC3=C2C(=O)CC(C)(C)C3)ccc1OC(C)=O (stereo not given)	HGIII-sPLA2 inh 24.3 | sPLA2 confirm inactive | 535nm interf inactive
Cc1cc(S(=O)(=O)N(Cc2ccccc2Cl)c2ccc3c(c2)CCC3)ccc1-n1cnnn1	HGIII-sPLA2 inh 20 | sPLA2 confirm inactive | 535nm interf inactive
CCc1ccc(Nc2n[n+](-c3ccccc3)c(-c3ccc(N(CC)CC)cc3)s2)cc1	HGIII-sPLA2 inh 23 | sPLA2 confirm inactive | 535nm interf inactive
CC(=Cc1ccccc1)C=C1SC(=S)N(CCCC(=O)Nc2ccc(C(=O)O)c(O)c2)C1=O	none (no result: DAGLB inh)
Clc1ccc(-c2cc(-c3nnc4sc(Cc5cccs5)nn34)[nH]n2)cc1	none (no result: DAGLB inh, Tb MetRS inh)
COc1cc(CC(NC(C)=O)C(=O)NC2CCN(c3c(Cc4ccccc4)c(C)nc4ncnn34)CC2)cc(OC)c1 (stereo not given)	HGIII-sPLA2 inh 22.0 | sPLA2 confirm inactive | 535nm interf inactive
O=C(NC(=S)NNC(=O)c1ccccc1O)c1cccnc1	HGIII-sPLA2 inh 33 | sPLA2 confirm inactive | 535nm interf inactive
O=C(c1ccccc1OCc1ccccc1)N(Cc1ccccn1)CC1CCCO1 (stereo not given)	none (no result: DAGLB inh, Tb MetRS inh)
COc1cccc(C(=O)Nc2c[nH]c(=O)[nH]c2=O)c1	HGIII-sPLA2 inh 21 | sPLA2 confirm inactive | 535nm interf inactive
O=C(CCNC(=O)c1ccccc1Cl)Nc1cc(C(F)(F)F)ccc1Cl	HGIII-sPLA2 inh 21 | sPLA2 confirm inactive | 535nm interf inactive
CC(=O)C1(C(=O)NC2CCCC2)CC(c2ccccc2C(F)(F)F)=NO1 (stereo not given)	none (no result: DAGLB inh, Tb MetRS inh)
CCOc1ccc(CCNC(=O)C2CCN(S(=O)(=O)N3CCCCC3)CC2)cc1OCC	none
CC1=C(C(=O)N(C(C)C)C(C)C)CC(CC(=O)NCc2cccc3ccccc23)C(=O)N1CCCN1CCCC1=O (stereo not given)	none (no result: DAGLB inh)
Cc1ccc(O)c(N=Nc2nccs2)c1	HGIII-sPLA2 inh 24.6 | sPLA2 confirm inactive | 535nm interf 9.9
CCOC(=O)C1=C(C(=O)OCC)C2N(Cc3ccccc3)c3ccccc3[C@@]23C[C@@H](C(=O)OC)N(S(=O)(=O)c2ccc(C(F)(F)F)cc2)C3=N1 (stereo not given in full)	none (no result: DAGLB inh, Tb MetRS inh)
CCC(C)NC(=O)CCn1c(-c2ccc(F)cc2)cc(C(C)=O)c1C (stereo not given)	none
CCCSc1nc2c([nH]1)c(=O)n(C)c(=S)n2C	HGIII-sPLA2 inh 20 | sPLA2 confirm inactive | 535nm interf inactive
O=C(Nc1nnc([C@@H]2C[C@H](O)[C@@H](CO)O2)s1)c1ccccc1Cl	HGIII-sPLA2 inh 19.5 (no result: DAGLB inh) | sPLA2 confirm inactive | 535nm interf inactive
O=C(Nc1ccc2c(c1)OCCO2)c1cccc(Cl)c1	none
CCc1c(C)nc2c(-c3ccccc3)c[nH]n2c1=O	HGIII-sPLA2 inh 24.5 | sPLA2 confirm 32.7 | 535nm interf inactive | 535nm interf DR inactive
CCCCCC(=O)NNC(=S)NC(=O)c1ccccc1[N+](=O)[O-]	HGIII-sPLA2 inh 21 | sPLA2 confirm 33 | 535nm interf inactive | 535nm interf DR inactive
CCOc1cc(/C=N\NC(=O)c2ccc(C)nc2)cc([N+](=O)[O-])c1O	none
O=c1c(-c2ccco2)nc2ccccc2n1C(c1ccccc1)c1nc2ccccc2[nH]1 (stereo not given)	none (no result: DAGLB inh)
Cc1ccc(-c2c(C(=O)NCC(C)C)oc(=O)c3ccccc23)cc1	none (no result: DAGLB inh, Tb MetRS inh)
Cc1nc2ccccc2n1Cc1ccccc1	none
NS(=O)(=O)c1cccc(NC(=O)CCSc2ccccc2Cl)c1	none
COc1cccc(/C=C2/SC(=S)N(CC(=O)NNC(=O)c3ccccc3O)C2=O)c1	HGIII-sPLA2 inh 23 | sPLA2 confirm 22 | 535nm interf inactive
O=C(CCN1C(=O)/C(=C/c2ccccc2Cl)SC1=S)NNC(=O)c1ccccc1O	HGIII-sPLA2 inh 20 | sPLA2 confirm 30 | 535nm interf inactive | 535nm interf DR inactive
O=C(NCCCCC(NC(=O)c1ccccc1)C(=O)O)OCc1ccccc1 (stereo not given)	none (no result: DAGLB inh, Tb MetRS inh)
O=C(NNC(=S)Nc1cccc(Cl)c1)c1ccccc1OC(F)F	HGIII-sPLA2 inh 24.7 | sPLA2 confirm 42.5 | 535nm interf inactive | 535nm interf DR inactive
O=C(CSc1nc2ccccc2o1)NN=C/C=C/c1ccccc1	none (no result: DAGLB inh, Tb MetRS inh)
CNC(=O)c1ccccc1C1(O)c2ccccc2CCc2ccccc21	none (no result: DAGLB inh, Tb MetRS inh)
O=C1c2c(O)ccc(O)c2C(=O)c2c(NCCNCCO)ccc(NCCNCCO)c21	HGIII-sPLA2 inh 34.9 | sPLA2 confirm 39.8 | 535nm interf inactive | 535nm interf DR inactive
O=C(OCC(=O)C12CC3CC(CC(C3)C1)C2)c1ccccc1O	HGIII-sPLA2 inh 19 | sPLA2 confirm inactive | 535nm interf inactive
NC(=S)N/N=C/c1c(O)ccc2ccccc12	HGIII-sPLA2 inh 35.1 | sPLA2 confirm 21.1 | 535nm interf inactive
O=S(=O)(Nc1cc(S(=O)(=O)N2CCOCC2)ccc1NCC1CCCO1)c1ccc(F)cc1 (stereo not given)	none
COC(=O)C1CN(Cc2ccccc2)CCS(=O)(=O)N1Cc1cn(Cc2ccc(F)cc2)nn1 (stereo not given)	none (no result: DAGLB inh, Tb MetRS inh)
O=C(COC(=O)c1ccccc1O)NC12CC3CC(CC(C3)C1)C2	none
CCOc1ccc(NC(=S)c2ccncc2)cc1	HGIII-sPLA2 inh 22 | sPLA2 confirm inactive | 535nm interf inactive
CCCN1CCCCC(NC(=O)c2ccc(-c3ccccc3)cc2)C1=O (stereo not given)	none (no result: DAGLB inh, Tb MetRS inh)
CC1(C)Cc2nc3sc(C(=O)NCCCO)c(N)c3cc2CO1	HGIII-sPLA2 inh 20.8 | sPLA2 confirm inactive | 535nm interf inactive
COc1ccc(C)cc1NC(=O)NNC(=O)c1cc2ccccc2cc1O	none
Cn1c(=O)c([N+](=O)[O-])c(N2CCSCC2)c2ccccc21	none
C/C(=N\NC(=O)CSCc1ccc([N+](=O)[O-])cc1)c1ccccc1O	HGIII-sPLA2 inh 21 | sPLA2 confirm inactive | 535nm interf inactive
COc1ccc(N=Nc2nc(-c3ccccc3)c(-c3ccccc3)[nH]2)cc1	HGIII-sPLA2 inh 28 | sPLA2 confirm 30 | 535nm interf inactive | 535nm interf DR inactive
